Tests used:
[1] = NAC adduct formation in solution; format: in vitro ADME; details: deionized water, 30 min, direct MS; adducts of fragments of NAC and BI-94
Method in brief: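 For structural identification, test compound (final 10 μg/mL) incubated 30 min in water with GSH or NAC, then analysed by direct LC-MS/MS and MS/MS. NAC adducts were screened by EMS-IDA-EPI (positive and negative ESI) only. GSH adducts were also screened by negative-mode precursor ion scans (m/z 254, 272) and by isotopic filtering with 1:1 GSH:[13C2,15N]-GSH.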

[2] = target: human serum albumin (HSA)-T3 peptide (Homo sapiens, UniProt P02768); assay: HSA-T3 peptide adduct formation in solution; format: in vitro ADME; details: deionized water, 30 min; MS/MS mass shifts +164 (A1) and +273 (A2)
Sequence of human serum albumin (HSA)-T3 peptide (P02768 45-65 limits assumed): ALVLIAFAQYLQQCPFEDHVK

[3] = GSH and NAC adduct formation in spiked mouse plasma; format: in vitro ADME
Method in brief: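 Freshly collected blank mouse blood/plasma and frozen plasma spiked at 10 μg/mL and held 5 and 20 min at room temperature. One frozen-plasma set was fortified with 9.8 μM GSH before spiking. Samples extracted with four volumes MeOH and spun at 16 000 × g for 10 min. Supernatant was mixed 1:1 with 20% methanol in 7.5 mM ammonium formate (pH 2.5). GSH/NAC adducts quantified by negative-mode LC-MS/MS MRM.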

[4] = GSH adduct formation in solution; format: in vitro ADME
[5] = Stability of BI-94 in solution; format: physicochemical; details: for stability in solution: 10 μg/mL, up to 60 min
Balb/c mice = assay: GSH and NAC adduct formation in vivo after intravenous dose to mice
[6] = Stability of BI-94 in rat plasma; format: in vitro ADME; details: immediately after spiking (data not shown)
[7] = Stability of BI-94 in human plasma; format: in vitro ADME; details: immediately after spiking (data not shown)
[8] = Stability / recovery of BI-94 in mouse plasma; format: in vitro ADME
Method in brief: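 Mouse plasma (stored −80°C) spiked at 10 μg/mL, room temperature: undiluted, or diluted with one or nine volumes of water or 7.5 mM ammonium formate (pH 2.5). At 1, 20 and 60 min, extracted with four volumes MeOH and spun 16 000 × g for 10 min. Supernatant mixed 1:1 with 20% methanol in formate buffer. Post-extracted plasma was spiked after MeOH extraction. Analysed by LC-MS/MS, m/z 319.1→179.8; % recovery.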

[9] = Stability of BI-94 in monkey plasma; format: in vitro ADME; details: immediately after spiking (data not shown)
NCI 60 cell line panel = details: read-out: average GI50; average value in the NCI 60 cell line panel; cited from earlier work
[10] = water, after 60 min of incubation

Compound: O=[N+]([O-])c1ccc(S(=O)(=O)Cc2ccccc2)c2nonc12 [BI-94, 4-(benzylsulfonyl)-7-(hydroxy(oxido)amino)-2,1,3-benzoxadiazole]
- NAC adducts detected [1]: three NAC adducts
- adduct formation with HSA-T3 peptide, site [2]: forms adducts with albumin at the Cys34 position
- GSH adducts (A1 and A2) and NAC adduct (A1) in spiked plasma ([3]; blank plasma freshly collected from mice, 10 μg/mL): detected
- GSH and NAC adducts in spiked plasma ([3]; frozen blank mouse plasma): none of the adducts
- BI-94 depleted on incubation with GSH ([4]; NH4-formate buffer of pH 2.5, over 1 h): 14%
- decrease in BI-94 peak area on incubation with GSH ([4]; PBS, within 5 min of incubation): 94.5%
- GSH adducts detected ([4]; deionized water, 30 min, direct MS, adducts with a fragment of BI-94): two adducts
- decrease in BI-94 peak area on incubation with GSH [4, 10]: 64%
- increase in peak area of A1 and A2 GSH adducts [4, 10]: 6 fold
- stability in the autosampler ([5]; 48 h in 50 % methanol in H2O reconstitution solution (data not shown)): stable
- stability in solution ([5]; NaOH or various buffers at pHs 7–9, room temperature): not stable
- stability in solution ([5]; water and various buffers at pHs 2.5–5, room temperature): stable
- time within which all three mice died after BI-94 administration (Balb/c mice; 10 mg/kg intravenous dose, male Balb/c mice (n = 3)): ≤ 2 h
- BI-94 adducts with GSH (A1 and A2) and NAC (A1 and A2) in plasma in vivo (Balb/c mice; plasma 5 and 60 min after 10 mg/kg intravenous dose to mice): detected
- recovery from plasma [6]: < 1%
- recovery from plasma [7]: < 1%
- recovery from post-extracted plasma ([8]; blank plasma pre-treated with MeOH and formate buffer, after 60-min incubation): 100%
- recovery from mouse plasma ([8]; immediately after spiking, plasma diluted with one or nine volumes of H2O): below detection limit
- recovery from mouse plasma ([8]; immediately after spiking, undiluted mouse plasma, 10 μg/mL): below detection limit
- recovery from mouse plasma ([8]; nine volume dilution with 7.5 mM NH4-formate buffer (pH 2.5)): completely recovered
- recovery from mouse plasma ([8]; one volume dilution with 7.5 mM NH4-formate buffer (pH 2.5), 60 min of incubation): 10%
- recovery from mouse plasma ([8]; one volume dilution with 7.5 mM NH4-formate buffer (pH 2.5), immediate): 62%
- recovery from post-extracted plasma ([8]; plasma pretreated with MeOH, after 60-min incubation): 20%
- recovery from post-extracted plasma ([8]; plasma pretreated with MeOH, immediately after spiking): 100%
- recovery from plasma [9]: < 1%
- GI50 (NCI 60 cell line panel): 22.9 µM

Source: article PMC4553108 (Xenobiotica; the fate of foreign compounds in biological …, 2015)
